Experimental data taken from ChEMBL document CHEMBL3425511 (J Med Chem, 2015).
The source made the active and inactive calls.

Key:
[1] = biological target: T1, Transient receptor potential cation channel subfamily V member 2 (Homo sapiens) (UniProt Q9Y5S1); assay: Effect on TRPV2 (unknown origin)
T1 sequence (whole entry): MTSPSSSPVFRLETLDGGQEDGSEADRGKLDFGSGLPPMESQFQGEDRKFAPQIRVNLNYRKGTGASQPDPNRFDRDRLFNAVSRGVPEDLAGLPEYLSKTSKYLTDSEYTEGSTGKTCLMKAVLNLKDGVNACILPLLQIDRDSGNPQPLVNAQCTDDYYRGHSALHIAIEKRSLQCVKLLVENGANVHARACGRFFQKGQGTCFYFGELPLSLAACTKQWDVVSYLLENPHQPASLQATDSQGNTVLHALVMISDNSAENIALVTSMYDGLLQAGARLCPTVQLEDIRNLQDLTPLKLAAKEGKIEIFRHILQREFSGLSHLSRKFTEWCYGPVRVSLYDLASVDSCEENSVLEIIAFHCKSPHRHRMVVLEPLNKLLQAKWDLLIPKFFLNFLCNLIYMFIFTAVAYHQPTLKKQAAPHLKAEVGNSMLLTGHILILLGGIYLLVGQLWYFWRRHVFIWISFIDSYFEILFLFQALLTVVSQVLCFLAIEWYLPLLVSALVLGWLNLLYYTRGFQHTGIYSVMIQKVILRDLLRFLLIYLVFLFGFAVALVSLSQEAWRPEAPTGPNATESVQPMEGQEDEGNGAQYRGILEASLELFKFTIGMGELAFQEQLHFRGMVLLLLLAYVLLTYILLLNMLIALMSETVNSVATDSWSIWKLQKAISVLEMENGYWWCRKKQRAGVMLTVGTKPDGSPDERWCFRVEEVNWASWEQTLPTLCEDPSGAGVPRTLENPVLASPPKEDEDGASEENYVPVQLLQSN

[2] = Volume of distribution at steady state in dog at 2 mg/kg, iv; type: ADME, organism-based, Canis lupus familiaris; set-up: dose 2 mg/kg, route intravenous; details: in vivo, read-out: Vdss
Summary of the method: (§1)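 Intravenous dosing at 2 mg/kg as a solution of the sodium salt in 20% HPβCD, n = 4 animals per group. Vss derived from the plasma pharmacokinetic profile.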

Rattus norvegicus [3] = assay: Reversal of complete freund's adjuvant-induced thermal hypersensitivity in po dosed Sprague-Dawley rat assessed as plasma concentration required to reach ED80 measured at 100 mins; type: functional
Summary of the method: (§2)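 Rats dosed orally 100 min before radiant-heat testing. For CFA, plasma taken right after behavioural testing; for carrageenan, taken from a separate group dosed identically. Blood collected on lithium heparin and centrifuged, plasma stored at −80 °C. Plasma levels matching ED50 and ED80 (EC50/EC80) computed from the dose−response data.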

Rattus norvegicus [4] = assay: Reversal of complete freund's adjuvant-induced thermal hypersensitivity in Sprague-Dawley rat at 10 mg/kg, po measured after 30 to 180 mins; type: functional, organism-based; set-up: dose 10 mg/kg
[5] = Volume of distribution at steady state in rat at 2 mg/kg, iv; type: ADME, organism-based; set-up: dose 2 mg/kg, route intravenous; details: in vivo, read-out: Vdss; summary of the method: as §1
[6] = Cmax in dog at 10 mg/kg, po; type: ADME, organism-based, Canis lupus familiaris; set-up: dose 10 mg/kg, route oral; details: in vivo
Summary of the method: (§3)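 Oral dosing at 10 mg/kg as a solution of the sodium salt in 20% HPβCD, n = 4 animals per group.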

[7] = biological target: Transient receptor potential cation channel subfamily A member 1 (Homo sapiens) (UniProt O75762); assay: Effect on TRPA1 (unknown origin)
[8] = Metabolic stability in rat liver microsomes assessed as compound remaining after 10 mins; type: ADME; details: liver microsomes, read-out: Stability
Summary of the method: (§4)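 Compound incubated 10 min with liver microsomes of the stated species; amount of parent remaining reported as percent.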

[9] = Half life in dog at 2 mg/kg, iv; type: ADME, organism-based, Canis lupus familiaris; set-up: dose 2 mg/kg, route intravenous; details: in vivo
Summary of the method: (§5)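 Intravenous dosing at 2 mg/kg as a solution of the sodium salt in 20% HPβCD, n = 4 animals per group.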

[10] = Cmax in rat at 10 mg/kg, po; type: ADME, organism-based; set-up: dose 10 mg/kg, route oral; details: in vivo; summary of the method: as §3
[11] = Oral bioavailability in rat at 10 mg/kg; type: ADME, organism-based; details: in vivo; summary of the method: as §3
[12] = Volume of distribution at steady state in mouse at 2 mg/kg, iv; type: ADME, organism-based; set-up: dose 2 mg/kg, route intravenous; details: in vivo, read-out: Vdss; summary of the method: as §1
Cavia porcellus = assay: Toxicity in guinea pig assessed as induction of hemodynamic/electrocardiographic effect at 10 mg/kg, iv; type: organism-based; set-up: dose 10 mg/kg, route intravenous; details: in vivo
Summary of the method: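 Anesthetized guinea pigs dosed intravenously to a cumulative 10 mg/kg; hemodynamic and electrocardiographic parameters monitored.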

[13] = Metabolic stability in monkey liver microsomes assessed as compound remaining after 10 mins; type: ADME, Macaca mulatta; details: rhesus monkey, read-out: Stability; summary of the method: as §4
[14] = Clearance in rat at 2 mg/kg, iv; type: ADME, organism-based; set-up: dose 2 mg/kg, route intravenous; details: in vivo; summary of the method: as §5
Cytochrome P450 1A2 = biological target: T2, Cytochrome P450 1A2 (Homo sapiens, UniProt P05177); assay: Inhibition of CYP1A2 in human liver microsomes; type: ADME
T2 sequence (P05177 whole entry): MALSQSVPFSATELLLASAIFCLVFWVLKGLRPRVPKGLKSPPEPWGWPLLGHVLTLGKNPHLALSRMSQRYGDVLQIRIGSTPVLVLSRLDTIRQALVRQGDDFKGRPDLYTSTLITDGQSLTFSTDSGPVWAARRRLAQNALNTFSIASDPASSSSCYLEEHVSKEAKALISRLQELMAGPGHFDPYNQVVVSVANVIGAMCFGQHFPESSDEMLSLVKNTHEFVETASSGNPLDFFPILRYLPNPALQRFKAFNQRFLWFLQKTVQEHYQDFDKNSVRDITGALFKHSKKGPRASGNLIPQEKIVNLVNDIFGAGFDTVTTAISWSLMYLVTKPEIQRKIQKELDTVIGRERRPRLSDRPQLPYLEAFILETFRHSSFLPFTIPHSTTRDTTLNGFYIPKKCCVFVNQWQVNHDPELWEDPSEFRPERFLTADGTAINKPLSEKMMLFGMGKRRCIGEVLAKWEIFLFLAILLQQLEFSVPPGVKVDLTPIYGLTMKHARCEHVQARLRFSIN

Rattus norvegicus [15] = assay: Reversal of carrageenan-induced thermal hypersensitivity in po dosed Sprague-Dawley rat measured at 100 mins; type: functional
Summary of the method: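 Male Sprague−Dawley rats (195−350 g), intraplantar CFA (100 μL, 1:1 CFA:saline) with testing 24 h later, or carrageenan-λ (200 μL, 10 mg/mL) with testing 3 h later. Radiant heat withdrawal latency, 10−15 s baseline, 20 s cutoff; rats with ≥25% latency drop kept. Oral dosing at 2.5 mL/kg. Percent reversal = (treatment − post)/(pre − post) × 100, scored blind.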

Rattus norvegicus [16] = assay: Reversal of carrageenan-induced thermal hypersensitivity in po dosed Sprague-Dawley rat assessed as plasma concentration required to reach ED80 measured at 100 mins; type: functional; summary of the method: as §2
[17] = Half life in rat at 10 mg/kg, po; type: ADME, organism-based; set-up: dose 10 mg/kg, route oral; details: in vivo; summary of the method: as §3
Rattus norvegicus [18] = assay: Toxicity in Sprague-Dawley rat assessed as increase in core body temperature at 100 mg/kg, po measured after 30 to 180 mins by rectal thermometer relative to vehicle-treated control; type: organism-based; set-up: dose 100 mg/kg, route oral; details: in vivo
Summary of the method: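 Male Sprague-Dawley rats, food deprived 18 h, given single oral dose 100 mg/kg or vehicle (HPβCD), n = 8 per group; core temperature taken by rectal thermometer over 3 h. Analysis by two-way repeated-measure ANOVA (vehicle vs compound) with Bonferroni post-tests.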

Sequence of Transient receptor potential cation channel subfamily A member 1 (Homo sapiens) (O75762 whole entry): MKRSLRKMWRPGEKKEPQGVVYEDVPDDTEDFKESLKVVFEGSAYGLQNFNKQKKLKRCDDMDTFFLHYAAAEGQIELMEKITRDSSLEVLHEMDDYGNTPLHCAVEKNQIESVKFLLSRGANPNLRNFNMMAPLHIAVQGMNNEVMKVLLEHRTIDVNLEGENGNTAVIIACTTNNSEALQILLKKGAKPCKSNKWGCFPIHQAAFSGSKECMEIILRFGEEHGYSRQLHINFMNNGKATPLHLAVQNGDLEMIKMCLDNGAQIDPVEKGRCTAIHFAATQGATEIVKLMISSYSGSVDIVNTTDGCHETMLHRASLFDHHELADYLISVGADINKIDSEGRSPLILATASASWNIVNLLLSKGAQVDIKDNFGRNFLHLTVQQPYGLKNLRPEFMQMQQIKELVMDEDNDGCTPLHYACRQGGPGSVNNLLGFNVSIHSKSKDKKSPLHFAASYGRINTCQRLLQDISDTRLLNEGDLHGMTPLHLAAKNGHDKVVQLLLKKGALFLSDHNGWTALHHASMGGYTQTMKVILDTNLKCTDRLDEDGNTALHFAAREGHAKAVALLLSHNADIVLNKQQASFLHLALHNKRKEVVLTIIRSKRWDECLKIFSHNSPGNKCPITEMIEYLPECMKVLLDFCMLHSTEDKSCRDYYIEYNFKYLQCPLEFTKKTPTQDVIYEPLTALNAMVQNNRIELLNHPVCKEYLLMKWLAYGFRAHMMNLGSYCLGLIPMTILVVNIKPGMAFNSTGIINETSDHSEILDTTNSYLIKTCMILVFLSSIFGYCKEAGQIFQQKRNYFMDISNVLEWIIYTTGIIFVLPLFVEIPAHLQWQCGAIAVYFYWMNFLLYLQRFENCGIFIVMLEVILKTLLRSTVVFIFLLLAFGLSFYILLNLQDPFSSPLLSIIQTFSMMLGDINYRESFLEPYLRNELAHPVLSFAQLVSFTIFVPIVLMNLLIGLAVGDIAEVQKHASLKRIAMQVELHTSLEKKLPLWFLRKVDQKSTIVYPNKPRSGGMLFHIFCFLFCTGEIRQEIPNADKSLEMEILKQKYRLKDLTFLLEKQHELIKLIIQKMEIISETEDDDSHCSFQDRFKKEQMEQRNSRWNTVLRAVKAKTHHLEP

Activity [1]: inactive
Vd [2]: 2.7 L/kg
Vd [5]: 10 L/kg
Cmax [6]: 1610 ng/mL
Activity [7]: inactive
remaining at 10 min [8]: 93%
half-life [9]: 66 min
Cmax [10]: 421 ng/mL
bioavailability [11]: 51%
Vd [12]: 2.5 L/kg
remaining at 10 min [13]: 86%
clearance [14]: 33 mL/min/kg
IC50 (Cytochrome P450 1A2): > 25 µM
half-life [17]: 228 min
Compound: CC(C)(O)c1ccccc1-c1ccc2[nH]c(/C=C/c3ccc(C(F)(F)F)cc3)nc2c1
Activity (Rattus norvegicus [3]): 270.8 ng/mL
Activity (Rattus norvegicus [4]): Active
Activity (Cavia porcellus): Non-toxic
ED50 (Rattus norvegicus [15]): 0.18 mg/kg
ED80 (Rattus norvegicus [15]): 0.48 mg/kg
Activity (Rattus norvegicus [16]): 9.2 ng/mL
Activity (Rattus norvegicus [18]): Non-toxic
